Data on seven molecules can be found in PMC5774632 (Science translational medicine, 2017).

Usually EC50 stands for the concentration giving half of the maximal effect. The half-life is how long it takes for the measured level to halve. Higher therefore signals slow decline. What is called Cmax is the peak of the concentration-time curve. For orientation: Tmax means the time at which the peak concentration occurs.

The test system of one data set is C57BL/6 mice. As to the kind of experiment: 5FU survival assay. It counts as in vivo, mouse. To be noted: for survival in serial 5FU assay: 10-day intervals; for increase in median survival over controls / median survival: 100 mg/kg IP 12 h before each 5FU. The procedure, abridged:
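Female C57BL/6 mice, 8–10 weeks old, got 150 mg/kg 5FU IP once every 7 or 10 days. Test compound was given IP at 50 or 100 mg/kg at 30 minutes, 12 hours and/or 24 hours before each 5FU dose. Mice were monitored daily.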

Data set [1] deals with RB-expressing human cell lines. The note with it: vast majority of RB-expressing human cell lines; cited from earlier work.
The subject of another data set is BM HSCs. As to the kind of experiment: H2B-GFP label dilution assay. In kind it is in vivo, mouse. The method in brief: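 Adult homozygous H2B-GFP;M2-rtTA mice got 2 mg/ml doxycycline in drinking water for 6 weeks. Two weeks after withdrawal, vehicle or 150 mg/kg test compound was gavaged 12 h before vehicle or 150 mg/kg 5FU. BM was harvested 4 weeks after 5FU, and Lin−c-Kit+Sca-1+CD150+CD48− HSC H2B-GFP dilution was curve-fitted. PI = daughter cells per labelled HSC; log2(PI) = divisions. Mean ± SD, 3–6 mice, 3 experiments.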

For data set [2] the following is noted: after intraperitoneal injection; cited from earlier work.
For data set [3] the following is noted: ref not given; cited from earlier work.
Data set [4] can be described thus: Terminal half-lives of SCLC standard of care chemotherapy agents. The note with it: 4 half-lives. It counts as in vivo.
For a further data set, the system named is HSCs. As to the kind of experiment: Serial 5FU treatment and competitive BM reconstitution assay. In kind it is in vivo, mouse. To be noted: for long-term reconstitution of PB lineages by donor HSCs, primary transplantation: vs 5FU only. The method in brief:
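Donors were female CD45.1 mice given 4 rounds of PBS or 150 mg/kg 5FU at 3-week intervals; some got 150 mg/kg test compound by gavage (vehicle 50 mM citrate, pH 4.0) 30 min before each 5FU. Eight weeks after the last dose, 500,000 donor BM cells plus 500,000 CD45.2 competitor cells went into C57BL/6 recipients irradiated with 2 × 540 rads. Five donors per group, five recipients each. Lineage chimerism was tracked in PB every 4 weeks for ≥16 weeks.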

A short description of data set [5]: Human PK study, first-in-human Phase I, single IV infusion. In kind it is in vivo. The procedure, abridged: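 Healthy volunteers got a single IV infusion (6–192 mg/m2), with blood sampled predose and at multiple later times. Plasma was spiked with D3-labelled internal standard and protein-precipitated with acetonitrile, then quantified by validated LC-MS/MS. Calibration was 0.5 to 1,000 ng/mL, weighted (1/x2) linear, LLOQ 0.5 ng/mL. PK parameters were derived by noncompartmental and compartmental methods.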

The next data set concerns human BM HSPCs. As to the kind of experiment: Human BM proliferation assay. In kind it is in vivo. The note with it: 192 mg/m^2, 24 hours after dose. The method in brief: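 Healthy volunteers in the 192 mg/m2 single-IV-dose cohort each gave one bone marrow aspirate: predose (n = 5), 24 h (n = 3) or 32 h (n = 4). Lineages were identified by flow cytometry with CD45, CD34, CD14, CD11b, CD71 and CD61. Cell cycle phase (G0/G1 vs S/G2/M) came from DRAQ5 DNA content.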

In the next data set the test system is BM progenitors. As to the kind of experiment: Single dose 5FU hematologic recovery and methylcellulose colony formation assay. In kind it is in vivo, mouse.
The nature of data set [6]: Human safety and tolerability assessment, Phase I healthy volunteers. It counts as in vivo. The procedure, abridged: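 Single-centre, double-blind, randomised, placebo-controlled (3:1) single-dose IV study in healthy adults aged 18–60, BMI 18–32 kg/m2, ≥50 kg. Doses were 6, 12, 24, 48, 96 or 192 mg/m2. Subjects stayed in clinic Day −1 to Day 5 and returned Days 7, 10 and 14. Monitoring covered AEs, clinical laboratory tests, vital signs, 12-lead ECG and physical examination. Toxicity was graded by CTCAE v4.0.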

The test system of the next data set is murine HSPCs. As to the kind of experiment: In vivo G1T28 dose response and pharmacodynamic assay. Further details: species or system mouse. The method in brief: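 Female C57BL/6 mice, 8–10 weeks old, got a single IP dose of 50 or 100 mg/kg test compound. EdU 10 mg/kg IP followed at 0.5 to 168 h, and BM and thymus were harvested 2 h later. Surface-stained cells were live/dead-labelled, fixed in 5% formalin, permeabilised with saponin and click-stained with Alexa Fluor 555 azide. DNA was stained with 2 μg/ml DAPI before flow cytometry. n = 3–6 mice/dose/time point.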

Setting [7] is: single agent, 6 weeks after doxycycline removal.
The mark [8] stands for this setting: 4 rounds of 5FU at 3-week intervals.
[9] abbreviates: human, plasma, intravenous, 192 mg/m2.
The mark [10] stands for this setting: G1T28 12 hours before single 5FU, 4 weeks after 5FU.
[11] abbreviates: after G1T28 treatment, single IP 50 or 100 mg/kg.

On to `CC(=O)c1c(C)c2cnc(Nc3ccc(N4CCNCC4)cn3)nc2n(C2CCCC2)c1=O` [palbociclib, reference compound], for which the “survival in serial 5FU assay” value in the data set with C57BL/6 mice was “survival benefit”. In addition, the EC50 in data set [1] is above 2000 nM.

On to `O=c1[nH]cc(F)c(=O)[nH]1` [5FU, 5-fluorouracil, reference compound], for which, in the data set on BM HSCs (setting [7]), the “average number of HSC divisions” value worked out at 5.3 ± 0.5 divisions and the “proliferation index (PI)” value was determined as 41.3 ± 5.4. The “plasma t1/2” value in data set [2] is 0.167 to 0.333 h.

Turning to `CN(C)C(=O)c1cc2cnc(Nc3ccc(N4CCNCC4)cn3)nc2n1C1CCCC1` [ribociclib, reference compound], the “survival in serial 5FU assay” value in the data set with C57BL/6 mice is “survival benefit”.

Consider `N.N.O=C([O-])C1(C(=O)[O-])CCC1.[Pt+2]` [carboplatin], for which, in data set [3], the terminal half-life was 6 h.

With `COc1cc([C@@H]2c3cc4c(cc3[C@@H](O[C@@H]3O[C@@H]5CO[C@@H](C)O[C@H]5[C@H](O)[C@H]3O)[C@H]3COC(=O)[C@H]23)OCO4)cc(OC)c1O` [etoposide], the terminal half-life in data set [3] was 7.5 h. The “fraction cleared during a 32-hour G1 arrest” value in data set [4] is recorded as “approximately 94%”.

Take `CN1CCN(c2ccc(Nc3ncc4cc5n(c4n3)C3(CCCCC3)CNC5=O)nc2)CC1` [G1T28, trilaciclib]: in the data set on HSCs (setting [8]), the “long-term reconstitution of PB lineages by donor HSCs, primary transplantation” value is reported as “enhanced reconstitution of all lineages”. Also, the “reconstitution in secondary recipients” value with HSCs (secondary transplantation 32 weeks after initial transplantation) is “significantly greater overall reconstitution”. Also, in data set [5] (after end of infusion), the “end of fast α-phase of elimination” value is “approximately 4 h” and the “end of β-phase of elimination” value is given as “approximately 36 h”. Also, the half-life in data set [5] (human, plasma, intravenous) lay within 5.32 to 9.28 h. Also, in data set [5] (setting [9]), the Cmax is 1700 ng/mL and the half-life lay within 12.9 to 14.7 h. For the same molecule, in data set [5] (human, plasma, iv), the Tmax fell in the range of 0.25 to 0.47 h. The “contribution of the terminal phase to the effective half-life” value in data set [5] (in vivo) was 15-20%. The “reduction in S/G2/M cell frequency of total BM cells” value in the data set with human BM HSPCs is reported as 45%. In the data set on C57BL/6 mice (5FU at 7-day intervals), the “increase in median survival over controls” value was found to be 55% and the median survival was 28 days. Moreover, in the data set on C57BL/6 mice (5FU at 10-day intervals), the “increase in median survival over controls” value is recorded as 125% and the median survival is listed as 63 days. The survival protection result with C57BL/6 mice (10-day assay, G1T28 30 minutes before each 5FU) is recorded as “Marked protection”. In the data set with C57BL/6 mice (10-day assay, G1T28 given twice, −24 h and −30 min), the “survival protection over treatment at −30 min alone” value is listed as “no additional protection”. Also, the colony-forming cells surviving entry in the data set with BM progenitors (1 and 2 days after 5FU treatment) was “increased the number of colony-forming cells”. The PB count recovery entry with BM progenitors (G1T28 30 minutes before single 5FU) is given as “significantly accelerated the PB count recovery”. Moreover, in the data set with BM HSCs (setting [10]), the “average number of HSC divisions” value is listed as 4.6 ± 0.4 divisions and the “proliferation index (PI)” value stood at 25.2 ± 4.7. In the data set with BM HSCs (setting [7]), the “average number of HSC divisions” value is on record as 2.4 ± 1.0 divisions and the “proliferation index (PI)” value is on record as 6.2 ± 2.6. In addition, the “clinical laboratory testing, vital signs, ECG, physical examination, body weight” value in [6] (all treatment groups) is reported as “no clinically relevant changes”. For the same molecule, in data set [6] (single IV infusion), the “most frequently reported TEAEs” value is “headache and nausea”; the “severe or life-threatening TEAEs” value is “No TEAEs of severe or life-threatening intensity were reported”. In addition, the tolerability result in [6] (single IV infusion, all test doses) is recorded as “well tolerated”. Moreover, the “peripheral blood cell counts” value in data set [6] (single dose, up to 14 days after infusion) is “did not significantly alter”. In the data set on murine HSPCs (setting [11]), the “duration of reduction in EdU incorporation in HSCs before recovery” value is reported as “up to 36 hours”; the “time of minimum EdU incorporation and S/G2/M cell frequency in HSCs” value was 12 h. Further, the “EdU incorporation (S-phase cells) in all hematopoietic cell types” value with murine HSPCs (single IP dose, 12 hours after treatment) is given as “dose-dependent reduction in EdU incorporation”.

B1: pegfilgrastim (protein, chains of the INN, looked up)
chain: TPLGPASSLPQSFLLKCLEQVRKIQGDGAALQEKLCATYKLCHPEELVLLGHSLGIPWAPLSSCPSQALQLAGCLSQLHSGLFLYQGLLQALEGISPELGPTLDTLQLDVADFATTIWQQMEELGMAPALQPTQGAMPAFASAFQRRAGGVLVASHLQSFLEVSYRVLRHLAQP
modifications: PEG
Consider B1, for which, in the data set on HSCs (setting [8]), the “long-term HSC function, combined use of pegfilgrastim with G1T28” value is “abolished the HSC protective effect of G1T28” and the “long-term reconstitution of PB lineages by donor HSCs, primary transplantation” value is reported as “did not benefit long-term HSC function”. The “survival in serial 5FU assay” value with C57BL/6 mice is “survival benefit”.
